Laboratory results: ChEMBL document CHEMBL4130635, “2,4-Diaminoquinazolines as Dual Toll-like Receptor (TLR) 7/8 Modulators for the Treatment of Hepatitis B Virus” (J Med Chem, 2018)
Activity calls are given as the source filed them. The calls are words filed in the database; no cut-off is given here.

How the values were obtained:
[1] = Plasma concentration in C57BL/6J mouse at 30 mg/kg, po by LC-MS analysis; type: ADME, organism-based; settings: in vivo
Liver [2] = test: Upregulation of IP-10 mRNA expression levels in C57BL/6J mouse liver at 10 mg/kg, po by RT-qPCR analysis (reference value: 1); type: functional
Plasma [3] = test: Effect on cytokine profile in C57BL/6J mouse plasma assessed as IFNgamma levels at 10 mg/kg, po by multiplex assay; type: functional
Procedure, shortened: (§1)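 Single oral gavage in 20% HP-β-CD to healthy C57BL/6 mice, groups of 15 at 0.3, 1, 3, 10 or 30 mg/kg. Three mice per group sacrificed at 0.5, 1, 2, 4 or 7 h. Plasma and liver cytokines by multiplex, maximum level reported, rounded to nearest multiple of 5.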

Liver [4] = test: Proinflammatory activity in C57BL/6J mouse liver assessed as CXCL-1 levels at 1 mg/kg, po by multiplex assay (reference value: 25 pg/g); type: functional
Cynomolgus monkey [5] = test: Proinflammatory activity in cynomolgus monkey plasma assessed as TNFalpha levels at 30 mg/kg, po after 24 hrs by Luminex assay (reference value: 285 pg/ml); type: functional, Macaca fascicularis
[6] = system: Toll-like receptor 7/8 (Homo sapiens); test: Agonist activity at TLR7/8 in human PBMCs assessed as decrease in intracellular HBV-rcDNA levels in human hepatocytes infected with HBV genotype C for 12 days followed by exposure to conditioned supernatant from up to 5 uM compound treated PBMCs measured after 42 days
[7] = Permeability of the compound in porcine LLC-PK1 cells expressing MDR1 at 1 uM by LC-MS/MS analysis; type: ADME, cell-based, Sus scrofa; settings: pig, llc-pk1, 1 µM
[8] = biological target: T1, Toll-like receptor 7 (Homo sapiens) (UniProt Q9NYK1); test: Agonist activity at TLR7 in human PBMC assessed as suppression of HCV replicon replication in human HuH7 luc/neo cells harboring RNA encoding bicistronic expression construct comprising wild type HCV type 1b NS3-NS5B regions exposed to conditioned media from compound treated PBMCs after 24 hrs by luciferase reporter gene assay; type: cell-based
T1 sequence (whole entry): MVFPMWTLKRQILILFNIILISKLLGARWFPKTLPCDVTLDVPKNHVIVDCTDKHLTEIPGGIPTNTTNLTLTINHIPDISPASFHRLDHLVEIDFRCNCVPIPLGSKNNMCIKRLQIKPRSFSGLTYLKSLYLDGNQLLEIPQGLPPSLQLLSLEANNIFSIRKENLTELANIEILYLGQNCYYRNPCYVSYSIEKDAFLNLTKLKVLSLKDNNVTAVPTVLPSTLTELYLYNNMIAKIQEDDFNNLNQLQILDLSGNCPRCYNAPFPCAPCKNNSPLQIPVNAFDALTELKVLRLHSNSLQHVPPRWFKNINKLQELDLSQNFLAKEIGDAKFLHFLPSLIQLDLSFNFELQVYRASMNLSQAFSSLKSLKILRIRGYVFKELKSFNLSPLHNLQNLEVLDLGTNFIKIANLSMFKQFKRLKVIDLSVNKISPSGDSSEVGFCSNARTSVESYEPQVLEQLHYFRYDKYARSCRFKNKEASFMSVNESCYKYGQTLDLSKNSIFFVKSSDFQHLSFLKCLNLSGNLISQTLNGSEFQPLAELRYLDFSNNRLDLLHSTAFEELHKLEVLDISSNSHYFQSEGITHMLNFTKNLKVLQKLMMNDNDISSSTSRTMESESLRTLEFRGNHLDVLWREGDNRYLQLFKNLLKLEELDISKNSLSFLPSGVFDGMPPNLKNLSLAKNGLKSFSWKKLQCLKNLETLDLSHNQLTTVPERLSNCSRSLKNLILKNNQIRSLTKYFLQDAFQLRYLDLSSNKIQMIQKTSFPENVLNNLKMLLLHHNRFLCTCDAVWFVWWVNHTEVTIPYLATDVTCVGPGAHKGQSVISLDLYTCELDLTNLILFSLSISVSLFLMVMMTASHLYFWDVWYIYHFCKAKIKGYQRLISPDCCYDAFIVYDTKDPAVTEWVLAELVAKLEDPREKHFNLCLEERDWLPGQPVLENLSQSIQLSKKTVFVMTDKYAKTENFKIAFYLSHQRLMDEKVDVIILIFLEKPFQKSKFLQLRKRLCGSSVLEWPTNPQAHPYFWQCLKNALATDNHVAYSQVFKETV
Procedure, shortened: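 Human PBMCs were incubated with compound. Their medium was then transferred onto an HCV replicon system, so the antiviral read-out reflects interferon and cytokines the PBMCs induced. Values are reported as lowest effective concentration (LEC), averaged when determined in two or more independent experiments.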

Plasma [9] = test: Proinflammatory activity in C57BL/6J mouse plasma assessed as TNFalpha levels at 30 mg/kg, po by multiplex assay (reference value: 70 pg/ml); type: functional
Cynomolgus monkey [10] = test: Induction of G-CSF in cynomolgus monkey plasma at 1 mg/kg, po after 24 hrs by Luminex assay (reference value: 85 pg/ml); type: functional, organism-based; settings: Macaca fascicularis
Procedure, shortened: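 Healthy cynomolgus monkeys given single oral doses of 1, 3, 9 and 30 mg/kg, with a 2-week wash-out planned between doses. Systemic cytokine levels in plasma were sampled at 0.5, 1, 2, 4, 9 and 24 h postdose.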

Cynomolgus monkey [11] = test: Upregulation of Tlr7 expression in cynomolgus monkey plasma at 1 mg/kg, po after 24 hrs by Fluidigm RT-qPCR analysis (reference value: 1.8); type: functional, Macaca fascicularis
Plasma [12] = test: Upregulation of IP-10 mRNA expression levels in C57BL/6J mouse plasma at 3 mg/kg, po by RT-qPCR analysis (reference value: 1); type: functional
Cynomolgus monkey [13] = test: Proinflammatory activity in cynomolgus monkey plasma assessed as IL-8 levels at 9 mg/kg, po after 24 hrs by Luminex assay (reference value: 430 pg/ml); type: functional, Macaca fascicularis
Cynomolgus monkey [14] = test: Activation of monocytes in cynomolgus monkey plasma assessed as upregulation of IL1Ra levels at 9 mg/kg, po after 24 hrs by Luminex assay (reference value: 320 pg/ml); type: functional, Macaca fascicularis
Plasma [15] = test: Anti-inflammatory activity in C57BL/6J mouse plasma assessed as IL-10 levels at 0.3 mg/kg, po by multiplex assay (reference value: 120 pg/ml); type: functional; procedure, shortened: as §1
Cynomolgus monkey [16] = test: Activation of monocytes in cynomolgus monkey plasma assessed as upregulation of MIP1 levels at 1 mg/kg, po after 24 hrs by Luminex assay (reference value: 37 pg/ml); type: functional, Macaca fascicularis
Cynomolgus monkey [17] = test: Anti-inflammatory activity in cynomolgus monkey plasma assessed as IL-10 levels at 9 mg/kg, po after 24 hrs by Luminex assay (reference value: 195 pg/ml); type: functional, Macaca fascicularis
Cynomolgus monkey [18] = test: Induction of ISG response in cynomolgus monkey plasma assessed as upregulation of Isg15 mRNA expression at 30 mg/kg, po after 24 hrs by Fluidigm RT-qPCR analysis (reference value: 1); type: functional, Macaca fascicularis
Procedure, shortened: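 Cynomolgus monkeys, single oral doses of 1, 3, 9 and 30 mg/kg with a planned 2-week wash-out between doses. Systemic ISG (ISG15, Mx1, OAS1) mRNA was measured by Fluidigm RT-qPCR at 1, 2, 4, 8 and 24 h postdose.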

[19] = Selectivity index, ratio of compound concentration causing induction of AST level in primary human hepatocytes infected with HBV genotype C for 12 days followed by exposure to conditioned supernatant from at 5 uM compound treated PBMCs measured after 42 days to Agonist activity at human TLR7 expressed in HEK293 cells

## CCC[C@@H](CCO)Nc1nc(N)nc2c(F)cccc12
[1]
  Cp: 35.7 ng/mL
Liver [2]
  fold change (FC): 800
Plasma [3]
  Activity: 295 pg/mL
Liver [4]
  Activity: 6755 pg/g
Cynomolgus monkey [5]
  Activity: 2990 pg/mL
[6]
  Activity: Active
[7]
  permeability: Permeable
[8]
  MEC: 0.25 µM
Plasma [9]
  Activity: >10000 pg/mL
Cynomolgus monkey [10]
  Activity: Below limit of detection
Cynomolgus monkey [11]
  fold change (FC): 4.8
Plasma [12]
  fold change (FC): 2485
Cynomolgus monkey [13]
  Activity: 1640 pg/mL
Cynomolgus monkey [14]
  Activity: 2455 pg/mL
Plasma [15]
  Activity: 345 pg/mL
Cynomolgus monkey [16]
  Activity: 44 pg/mL
Cynomolgus monkey [17]
  Activity: 3785 pg/mL
Cynomolgus monkey [18]
  fold change (FC): 285
[19]
  Ratio: 25
